Published values of several laboratories.
Compare with care: the assays were run in different laboratories.

Structure (SMILES)	tested on	assay	system	setting	quantity	result
COc1ccc2cc1Oc1cc(ccc1OC)CCC(N[C@@H]1CCCc3ccccc31)CCCC2 (stereo partly drawn)	Streptococcus pyogenes	microbial growth, broth dilution	ATCC700294		MIC	> 100 µg/mL
OC[C@H]1O[C@@H](n2cnc3c(NC4CCCC4)ncnc32)[C@H](O)[C@@H]1O		MES seizures	rat	intraperitoneal	ED50	6.7 mg/kg
COc1ccc(OS(=O)(=O)NC(=O)CCCCc2ccccc2)cc1	Bacillus anthracis	microbial growth	STERNE34F2		MIC	200 µg/mL
CN[C@H](CC(C)C)C(=O)N[C@H]1C(=O)N[C@@H](CC(N)=O)C(=O)N[C@H]2C(=O)N[C@H]3C(=O)N[C@H](C(=O)N[C@H](C(=O)O)c4cc(O)cc(O)c4-c4cc3ccc4O)[C@H](O)c3ccc(c(Cl)c3)Oc3cc2cc(c3O[C@@H]2O[C@H](CO)[C@@H](O)[C@H](O)[C@H]2O[C@H]2C[C@](C)(N)[C@H](O)[C@H](C)O2)Oc2ccc(cc2Cl)[C@H]1O	Bifidobacterium	microbial growth, agar dilution		48 h	MIC	2 µg/mL
O=C(O)CCCCCCCCCCCCCCCc1ccccc1	Leishmania infantum	parasite growth	mouse Splenocyte	72 h, intracellular, amastigote	IC50	3 to 6 µM
O=C(CCCCC1CCCCC1)NP(=O)(O)O	Bacillus anthracis	microbial growth	STERNE34F2		MIC	> 200 µg/mL
CC1=NN(CNc2c(O)c(S(=O)(=O)O)cc3ccccc23)C(=O)C1=NNn1c(-c2ccccc2)nc2ccccc2c1=O	Vibrio cholerae	microbial growth, broth dilution		24 h	MIC	83.7 µM
Cn1cnc2nc(NCc3ccc(Cl)c(Cl)c3)[nH]c(=O)c21	Bifidobacterium	microbial growth, agar dilution		48 h	MIC	> 32 µg/mL
O=C1NN=C(N=Cc2ccccc2)C1=NNn1c(-c2ccccc2)nc2ccccc2c1=O	Vibrio cholerae	microbial growth, broth dilution		24 h	MIC	114 µM
CC[C@H]1OC(=O)[C@H](C)[C@@H](O[C@H]2C[C@@](C)(OC)[C@@H](O)[C@H](C)O2)[C@H](C)[C@@H](O[C@@H]2O[C@H](C)C[C@H](N(C)C)[C@H]2O)[C@](C)(O)C[C@@H](C)C(=O)[C@H](C)[C@@H](O)[C@]1(C)O	Bacillus anthracis	microbial growth	34F2		MIC	3.13 µM
CC1=NN(CNc2ccc(Cl)cc2)C(=O)C1=NNn1c(-c2ccccc2)nc2ccccc2c1=O	Vibrio cholerae	microbial growth, broth dilution		24 h	MIC	103 µM
COC[C@@H](NC(C)=O)C(=O)NCc1ccc(OCc2ccccc2)cc1		MES seizures	rat	oral	ED50	< 10 mg/kg
CCCCCCCCCCCC(=O)CP(=O)(O)O	Bacillus anthracis	microbial growth	STERNE34F2		MIC	50 µg/mL
CCOC(=O)Nc1ccc(NCc2ccc(F)cc2)cc1N		MES seizures	rat	oral	ED50	12.1 mg/kg
CCCC(=O)CP(=O)(O)O	Bacillus anthracis	microbial growth	STERNE34F2		MIC	100 µg/mL
CN1C(=O)CC(=O)N(c2ccccc2)c2cc(Cl)ccc21		MES seizures	rat	intraperitoneal	ED50	36.3 mg/kg
CC1=NN(CNc2ccc(C(=O)O)cc2)C(=O)C1=NNn1c(-c2ccccc2)nc2ccccc2c1=O	Vibrio cholerae	microbial growth, broth dilution		24 h	MIC	50.5 µM
CCCCCCCCCCCC(=O)NP(=O)(O)O	Bacillus anthracis	microbial growth	STERNE34F2		MIC	> 200 µg/mL
